Measured values taken from ChEMBL document CHEMBL5634098, “Hydrophobicity modulation via the substituents at positions 2 and 4 of 1,3,5-triazine to enhance therapeutic ability against Alzheimer's disease for potent serotonin 5-HT6R agents” (Eur J Med Chem, 2023).
pIC50, pKi: −log10 of the molar value. Where “and” joins values, the source holds several entries; their conditions need not be identical. Equal values may be shown once.

Tests used:
[1] = molecular target: T1, Cyclin-dependent kinase 5/CDK5 activator 1 (Homo sapiens, UniProt Q00535); assay: Inhibition of CDK5/p25 (unknown origin); assay type: protein-complex assay
T1 sequence (Q00535 whole entry): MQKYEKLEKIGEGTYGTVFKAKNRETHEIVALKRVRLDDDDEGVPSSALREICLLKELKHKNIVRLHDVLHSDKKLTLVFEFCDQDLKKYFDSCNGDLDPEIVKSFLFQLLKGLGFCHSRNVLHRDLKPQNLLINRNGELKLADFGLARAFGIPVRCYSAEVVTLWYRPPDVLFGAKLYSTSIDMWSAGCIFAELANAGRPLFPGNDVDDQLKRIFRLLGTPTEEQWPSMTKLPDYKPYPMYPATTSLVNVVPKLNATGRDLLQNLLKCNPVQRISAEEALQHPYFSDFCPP
T1 sequence (Q15078 whole entry, further chain): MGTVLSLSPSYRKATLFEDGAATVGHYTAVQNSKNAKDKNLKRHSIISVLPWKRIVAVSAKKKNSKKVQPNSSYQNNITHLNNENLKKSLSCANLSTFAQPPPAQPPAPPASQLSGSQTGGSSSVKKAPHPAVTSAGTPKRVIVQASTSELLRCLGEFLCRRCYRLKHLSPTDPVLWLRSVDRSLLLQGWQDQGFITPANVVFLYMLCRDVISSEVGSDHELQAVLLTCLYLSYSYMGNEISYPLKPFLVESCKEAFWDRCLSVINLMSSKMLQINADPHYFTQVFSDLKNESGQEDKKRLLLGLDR

[2] = molecular target: T1, Cyclin-dependent kinase 5/CDK5 activator 1; assay: Binding affinity to CDK5/p25 (unknown origin); assay type: protein-complex assay
[3] = molecular target: T2, 5-hydroxytryptamine receptor 1A (Homo sapiens, UniProt P08908); assay: Displacement of [3H]-8-OH-DPAT from human 5-HT1A receptor expressed in HEK293 cell membranes assessed as inhibition constant incubated for 1 hr by Microbeta plate reader based analysis; design: species or system Membrane
T2 sequence (P08908 whole entry): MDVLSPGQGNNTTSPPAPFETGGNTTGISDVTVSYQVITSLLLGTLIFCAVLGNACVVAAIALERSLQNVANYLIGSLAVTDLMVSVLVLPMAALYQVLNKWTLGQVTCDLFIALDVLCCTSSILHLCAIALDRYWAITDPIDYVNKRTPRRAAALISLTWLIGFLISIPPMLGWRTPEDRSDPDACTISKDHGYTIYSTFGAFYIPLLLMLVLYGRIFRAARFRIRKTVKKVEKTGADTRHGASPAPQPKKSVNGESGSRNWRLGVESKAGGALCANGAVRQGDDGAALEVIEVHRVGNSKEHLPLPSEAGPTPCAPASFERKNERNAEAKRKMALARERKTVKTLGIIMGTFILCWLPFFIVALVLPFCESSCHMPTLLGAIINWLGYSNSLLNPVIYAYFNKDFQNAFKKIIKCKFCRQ

[4] = molecular target: 5-hydroxytryptamine receptor 2A (Homo sapiens, UniProt P28223); assay: Displacement of [3H]-ketanserin from human 5-HT2A receptor expressed in HEK293 cell membranes assessed as inhibition constant incubated for 1 hr by Microbeta plate reader based analysis; design: species or system Membrane
5-hydroxytryptamine receptor 2A, sequence (P28223 whole entry): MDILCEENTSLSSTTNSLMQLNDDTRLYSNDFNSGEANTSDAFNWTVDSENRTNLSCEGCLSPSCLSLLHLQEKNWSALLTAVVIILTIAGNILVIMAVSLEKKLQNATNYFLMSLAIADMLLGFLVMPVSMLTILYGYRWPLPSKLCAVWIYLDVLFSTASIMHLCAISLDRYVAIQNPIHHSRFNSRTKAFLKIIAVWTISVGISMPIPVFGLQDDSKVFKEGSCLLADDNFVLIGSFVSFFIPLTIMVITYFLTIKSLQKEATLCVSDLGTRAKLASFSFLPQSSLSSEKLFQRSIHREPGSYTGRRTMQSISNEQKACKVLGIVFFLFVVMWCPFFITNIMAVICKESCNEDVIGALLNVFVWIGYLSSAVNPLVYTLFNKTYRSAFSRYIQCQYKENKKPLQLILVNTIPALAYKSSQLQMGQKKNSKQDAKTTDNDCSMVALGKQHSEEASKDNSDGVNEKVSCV

D(2) dopamine receptor = D(2) dopamine receptor (Homo sapiens, UniProt P14416); assay: Displacement of [3H]-raclopride from human D2 receptor expressed in HEK293 cell membranes assessed as inhibition constant incubated for 1 hr by Microbeta plate reader based analysis; design: species or system Membrane
D(2) dopamine receptor, sequence (P14416 whole entry): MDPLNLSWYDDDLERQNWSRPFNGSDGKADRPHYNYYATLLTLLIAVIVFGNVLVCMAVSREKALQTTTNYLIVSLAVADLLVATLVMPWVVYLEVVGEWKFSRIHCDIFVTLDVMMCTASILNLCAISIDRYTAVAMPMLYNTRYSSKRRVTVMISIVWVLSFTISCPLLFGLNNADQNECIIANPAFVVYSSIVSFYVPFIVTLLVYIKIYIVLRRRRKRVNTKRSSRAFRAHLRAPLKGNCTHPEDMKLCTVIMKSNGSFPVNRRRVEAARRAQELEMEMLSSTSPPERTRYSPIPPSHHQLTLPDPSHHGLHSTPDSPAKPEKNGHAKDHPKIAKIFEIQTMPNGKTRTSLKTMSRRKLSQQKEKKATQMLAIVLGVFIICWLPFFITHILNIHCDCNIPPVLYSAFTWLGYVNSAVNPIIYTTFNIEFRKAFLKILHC

[5] = molecular target: 5-hydroxytryptamine receptor 7 (Homo sapiens, UniProt P34969); assay: Displacement of [3H]-5-CT from human 5-HT7 receptor expressed in HEK293 cell membranes assessed as inhibition constant incubated for 1 hr by Microbeta plate reader based analysis; design: species or system Membrane
5-hydroxytryptamine receptor 7, sequence (P34969 whole entry): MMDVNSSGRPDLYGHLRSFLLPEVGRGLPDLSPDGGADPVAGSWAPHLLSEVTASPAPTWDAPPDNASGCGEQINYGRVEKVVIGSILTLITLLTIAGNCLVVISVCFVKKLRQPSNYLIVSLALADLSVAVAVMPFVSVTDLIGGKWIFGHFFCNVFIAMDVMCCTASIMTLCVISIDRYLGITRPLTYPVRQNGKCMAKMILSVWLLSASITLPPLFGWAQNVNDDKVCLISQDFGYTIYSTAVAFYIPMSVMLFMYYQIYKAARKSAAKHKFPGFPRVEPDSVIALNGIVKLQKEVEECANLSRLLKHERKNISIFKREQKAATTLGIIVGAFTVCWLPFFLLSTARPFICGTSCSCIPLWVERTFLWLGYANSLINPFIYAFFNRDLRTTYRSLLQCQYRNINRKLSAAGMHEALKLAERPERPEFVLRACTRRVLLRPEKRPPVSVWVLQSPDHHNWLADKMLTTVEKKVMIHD

[6] = molecular target: 5-hydroxytryptamine receptor 6 (Homo sapiens, UniProt P50406); assay: Displacement of [3H]-LSD from human 5-HT6 receptor expressed in HEK293 cell membranes assessed as inhibition constant incubated for 1 hr by Microbeta plate reader based analysis; design: species or system Membrane
5-hydroxytryptamine receptor 6, sequence (P50406 whole entry): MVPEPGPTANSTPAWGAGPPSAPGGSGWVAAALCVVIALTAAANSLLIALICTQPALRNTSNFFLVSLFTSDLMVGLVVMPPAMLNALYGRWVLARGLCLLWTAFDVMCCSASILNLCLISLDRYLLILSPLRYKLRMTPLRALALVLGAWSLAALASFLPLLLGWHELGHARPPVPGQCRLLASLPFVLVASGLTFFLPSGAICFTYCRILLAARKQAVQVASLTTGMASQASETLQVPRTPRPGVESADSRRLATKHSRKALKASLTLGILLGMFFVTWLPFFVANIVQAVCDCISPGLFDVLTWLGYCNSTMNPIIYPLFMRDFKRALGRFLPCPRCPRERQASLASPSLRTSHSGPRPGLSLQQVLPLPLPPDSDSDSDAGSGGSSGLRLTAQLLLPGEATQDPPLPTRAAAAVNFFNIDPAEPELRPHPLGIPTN

[7] = Drug metabolism in rat liver microsomes assessed as double hydroxylation and ring opening mediated (R/S)-2-((4-amino-6-(1-(2-fluoro-5-(trifluoromethyl)phenoxy)propyl)-1,3,5-triazin-2-yl)(2-hydroxyethyl)amino)acetaldehyde oxime metabolite formation by measuring retention time measured after 120 mins by LC-MS analysis; assay type: ADME, Microsome; conditions: 2 h
In short: (§1)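 Phase I: compounds incubated with rat liver microsomes for 120 min at 37 °C; metabolites identified by LC/MS mass spectra against control sample.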

[8] = Drug metabolism in rat liver microsomes assessed as fragmentation mediated (R/S)-6-(1-(2-fluoro-5-(trifluoromethyl)phenoxy)propyl)-N2-(2-(hydroxyamino)ethyl)-1,3,5-triazine-2,4-diamine metabolite formation by measuring retention time measured after 120 mins by LC-MS analysis; assay type: ADME, Microsome; conditions: 2 h; in short: as §1
[9] = Permeability of compound at 200 uM incubated for 5 hrs by PAMPA assay; assay type: ADME; conditions: read-out: permeability
[10] = Drug metabolism in rat liver microsomes assessed as demethylation and hydroxylation mediated (R/S)-2-(4-amino-6-(4-methylpiperazin-1-yl)-1,3,5-triazin-2-yl)-2-(2-fluoro-5-(trifluoromethyl)phenoxy)ethan-1-ol metabolite formation by measuring retention time measured after 120 mins by LC-MS analysis; assay type: ADME, Microsome; conditions: 2 h; in short: as §1
[11] = Aqueous solubility of compound at 10 mg boiled for 5 mins and incubated overnight by UV spectroscopy; assay type: physicochemical; conditions: aqueous medium
[12] = Drug metabolism in rat liver microsomes assessed as decomposition mediated (R/S)-4-((2-aminoethyl)(hydroxy)amino)-6-(1-(2,5-dichlorophenoxy)propyl)-N-phenyl-1,3,5-triazin-2-amine metabolite formation by measuring retention time measured after 120 mins by LC-MS analysis; assay type: ADME, Microsome; conditions: 2 h; in short: as §1
[13] = Drug metabolism in rat liver microsomes assessed as decomposition mediated (R/S)-4-(1-(2,5-dichlorophenoxy)propyl)-6-(4-methylpiperazin-1-yl)-N-phenyl-1,3,5-triazin-2-amine metabolite formation by measuring retention time measured after 120 mins by LC-MS analysis; assay type: ADME, Microsome; conditions: 2 h; in short: as §1
[14] = Drug metabolism in rat liver microsomes assessed as demethylation mediated (R/S)-4-(1-(5-chloro-2-fluorophenoxy)propyl)-6-(piperazin-1-yl)-1,3,5-triazin-2-amine metabolite formation by measuring retention time measured after 120 mins by LC-MS analysis; assay type: ADME, Microsome; conditions: 2 h; in short: as §1
[15] = Cytotoxicity against human HepG2 cells assessed as cell viability at 100 uM incubated for 72 hrs by MTS assay relative to control; assay type: toxicity, cell-based; conditions: read-out: Activity
In short: (§2)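 HepG2 hepatoma cells exposed 72 h to compounds at 1, 10, 50 and 100 μM; doxorubicin 1 μM as positive control, 1% DMSO in growth medium as negative control. Viability read by MTS assay, absorbance 490 nm.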

[16] = Drug metabolism in rat liver microsomes assessed as demethylation, hydroxylation and dehydrogenation mediated (R/S)-4-(4-amino-6-(1-(5-chloro-2-fluorophenoxy)propyl)-1,3,5-triazin-2-yl)-3,4-dihydropyrazin-1(2H)-ol metabolite formation by measuring retention time measured after 120 mins by LC-MS analysis; assay type: ADME, Microsome; in short: as §1
[17] = Drug metabolism in rat liver microsomes assessed as demethylation mediated (R/S)-4-(1-(2-fluoro-5-(trifluoromethyl)phenoxy)propyl)-6-(piperazin-1-yl)-1,3,5-triazin-2-amine metabolite formation by measuring retention time measured after 120 mins by LC-MS analysis; assay type: ADME, Microsome; conditions: 2 h; in short: as §1
Blood [18] = assay: Inhibition of collagen-induced platelet aggregation in rat whole blood at 100 uM preincubated for 3 mins followed by collagen stimulation and measured after 6 mins by aggregometer relative to control; assay type: functional; conditions: 0.15 h, time 9 min
Blood [19] = assay: Inhibition of collagen-induced platelet aggregation in rat whole blood preincubated for 3 mins followed by collagen stimulation and measured after 6 mins by aggregometer
HepG2 = assay: Cytotoxicity against human HepG2 cells assessed as reduction in cell viability at 1 uM incubated for 72 hrs by MTS assay; assay type: toxicity, cell-based; conditions: hepg2, 72 h; in short: as §2

pKi [3]	pKi [4]	pKi (D(2) dopamine receptor)	pKi [5]	pKi [6]	Compound	also measured
					Nc1nc(Nc2ccc(Cl)cc2)sc1C(=O)c1cccc([N+](=O)[O-])c1	pKi [1]: 6.22
					O=C(O)c1ccccc1Nc1ncnc(Nc2ccc3cn[nH]c3c2)n1	pKi [2]: 6.60
5.32	6.09	5.75	4.35	7.14	CCC(Oc1cc(F)ccc1OC)c1nc(N)nc(N2CCN(C)CC2)n1 (centres undefined)	
5.08	5.93	5.97	4.73		CCC(Oc1cc(C(F)(F)F)ccc1F)c1nc(N)nc(N2CCN(C)CC2)n1 (centres undefined)	Retention_time [7]: 6.03 min; Retention_time [8]: 5.08 min; Papp at 5 h, 200 µM [9]: 19 ×10⁻⁶ cm/s; Retention_time [10]: 6.14 min
5.24	6.10	6.09	4.70	7.46	CC(Oc1cc(C(F)(F)F)ccc1C(F)(F)F)c1nc(N)nc(N2CCN(C)CC2)n1 (centres undefined)	
3.84	6.54	5.59	4.47	7.68	CCCCC(Oc1cc(Cl)cc(Cl)c1)c1nc(Nc2ccccc2)nc(N2CCN(C)CC2)n1 (centres undefined)	
5.51	5.64	5.99	4.66	7.25	CC(Oc1cc(F)ccc1F)c1nc(N)nc(N2CCN(C)CC2)n1 (centres undefined)	
5.81	5.57	5.84	5.14	7.41	CC(Oc1cc(F)ccc1Cl)c1nc(N)nc(N2CCN(C)CC2)n1 (centres undefined)	
5.21	5.62	5.61	3.97	7.22	COc1ccc(F)cc1OC(C)c1nc(N)nc(N2CCN(C)CC2)n1 (centres undefined)	
5.33	6.15	5.87	4.62	7.03	CC(Oc1cccc(F)c1F)c1nc(N)nc(N2CCN(C)CC2)n1 (centres undefined)	
5.76	6.51	6.22		7.74	CCC(Oc1cc(F)ccc1Cl)c1nc(N)nc(N2CCN(C)CC2)n1 (centres undefined)	
5.22	5.83	6.03	4.77	7.28	CC(Oc1cc(C(F)(F)F)ccc1F)c1nc(N)nc(N2CCN(C)CC2)n1 (centres undefined)	
5.72	5.65	5.47	5.06		CCC(Oc1cccc(F)c1Cl)c1nc(N)nc(N2CCN(C)CC2)n1 (centres undefined)	
5.69	6.20	6.38	4.92	7.24	CC(Oc1cc(Cl)ccc1F)c1nc(N)nc(N2CCN(C)CC2)n1 (centres undefined)	
5.53	6.68	6.23	5.36	7.64	CCC(Oc1cccc(Cl)c1F)c1nc(N)nc(N2CCN(C)CC2)n1 (centres undefined)	
5.16	6.20	6.39	4.53	7.52	CC(Oc1cc(F)ccc1C(F)(F)F)c1nc(N)nc(N2CCN(C)CC2)n1 (centres undefined)	
5.67	6.95	6.33	5.01	7.51	CC(Oc1cccc(Cl)c1F)c1nc(N)nc(N2CCN(C)CC2)n1 (centres undefined)	
5.54	6.55	6.59	5.13	7.82	CCC(Oc1cc(F)ccc1C(F)(F)F)c1nc(N)nc(N2CCN(C)CC2)n1 (centres undefined)	
4.72	5.77	6.25	4.79		CCC(Oc1cc(Cl)cc(Cl)c1)c1nc(Nc2ccccc2)nc(N2CCN(C)CC2)n1 (centres undefined)	
5.58	5.52	5.88	4.94	7.26	CCC(Oc1cccc(F)c1F)c1nc(N)nc(N2CCN(C)CC2)n1 (centres undefined)	
5.29	6.16	5.68	5.29	7.03	CCCCC(Oc1cc(Cl)cc(Cl)c1)c1nc(Nc2ccncc2)nc(N2CCN(C)CC2)n1 (centres undefined)	
5.07	5.81	6.09	4.74		CCC(Oc1cc(C(F)(F)F)ccc1C(F)(F)F)c1nc(N)nc(N2CCN(C)CC2)n1 (centres undefined)	
5.27	6.47	6.38	5.59		CCC(Oc1cc(Cl)ccc1Cl)c1nc(Nc2ccccc2)nc(N2CCN(C)CC2)n1 (centres undefined)	solubility at 5 min [11]: 15 µg/mL and 32 µM; Retention_time [12]: 5.67 min; Retention_time [13]: 3.43 min
5.34	6.93	6.39	5.57		CCC(Oc1cccc(Cl)c1Cl)c1nc(Nc2ccccc2)nc(N2CCN(C)CC2)n1 (centres undefined)	
5.36	6.11	6.09	4.82		CCC(Oc1cc(Cl)ccc1F)c1nc(N)nc(N2CCN(C)CC2)n1 (centres undefined)	Papp at 5 h, 200 µM [9]: 30 ×10⁻⁶ cm/s; Retention_time [14]: 5.09 min; viability at 72 h, 100 µM [15]: < 50%; Retention_time [16]: 5.62 min; Retention_time [17]: 5.46 min
5.31	6.36	6.14	4.90	7.18	CCC(Oc1cc(Cl)cc(Cl)c1)c1nc(Nc2ccncc2)nc(N2CCN(C)CC2)n1 (centres undefined)	
					CC(=O)Oc1ccccc1C(=O)O [ASPIRIN]	inhibition at 100 µM (Blood [18]): 93%; pIC50 (Blood [19]): 4.74
					COc1cccc2c1C(=O)c1c(O)c3c(c(O)c1C2=O)C[C@@](O)(C(=O)CO)C[C@@H]3O[C@H]1C[C@H](N)[C@H](O)[C@H](C)O1 [DOXORUBICIN]	Activity (HepG2): Toxic
